Activity calls are given as the source filed them. The rule behind the calls is not given here.

For orientation: IC50 means the point on the concentration scale where inhibition reaches its midpoint.

In experiment [1] the test system is HEK293. The experiment is described as follows: Inhibition of human HSP70 expressed in HEK293 cells assessed as inhibition of refolding of heat denatured luciferase at 10 uM incubated for 1 hr followed by heat treatment measured after 2 hrs by Western blotting analysis. The class given is cell-based. In a few lines: (§1)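 HEK293 cells cotransfected with C-terminal HA-luciferase plus N-terminal Flag-human Hsp70 or control vector. Two days later: cycloheximide 50 μg/mL, compound at 10 μM added just before 1 h at 45 °C, then recovery at 37 °C up to 2 h. Triton X-100 lysates cleared at 20000g; luciferase activity normalized to protein, expressed as % of pre-heat-shock activity; soluble proteins immunoblotted.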

Experiment [2] has as its system HEK293. Description: Inhibition of HSP70 in HEK293 cells assessed as inhibition of refolding of heat denatured luciferase at 10 uM incubated for 1 hr followed by heat treatment measured after 2 hrs by Western blotting analysis. Type of experiment: cell-based. The note with it: Homo sapiens. In a few lines: as §1
A general note: Immunoblotting shows a protein as a band on a membrane.

Experiment [3] concerns MOLM-13. The experiment is described as follows: Inhibition of HSP70 in human MOLM13 cells assessed as STAT5 degradation at 1 to 20 uM by Western blotting analysis. The class given is cell-based. In a few lines: (§2)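 Cells (SKBr3, MDA-MB-468, MiaPaCa-2 in DME/F12; MOLM-13 in RPMI; 10% FBS) grown to 60–70% confluence, then given inhibitor or DMSO. Lysis in 50 mM Tris pH 7.4, 150 mM NaCl, 1% NP-40. Protein measured by BCA, and client proteins or cleaved PARP detected by immunoblotting with peroxidase-conjugated secondary antibody.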

Experiment [4] concerns the target Receptor-type tyrosine-protein kinase FLT3 (Homo sapiens) (UniProt P36888). Description: Inhibition of HSP70 in human MOLM13 cells assessed as mutant FLT3 degradation at 1 to 20 uM by Western blotting analysis. The note with it: MOLM-13. Type of experiment: cell-based. In a few lines:
as §2

Experiment [5] deals with MIA PaCa-2. Description: Inhibition of HSP70 in human MIAPaCa2 cells assessed as AKT degradation at 1 to 20 uM by Western blotting analysis. The class given is cell-based. In a few lines: as §2
Experiment [6] has as its system MIA PaCa-2. The experiment is described as follows: Inhibition of HSP70 in human MIAPaCa2 cells assessed as STAT-3 degradation at 1 to 20 uM by Western blotting analysis. The class given is cell-based. A digest of the protocol:
as §2

The subject of experiment [7] is MIA PaCa-2. Description: Inhibition of HSP70 in human MIAPaCa2 cells assessed as Raf-1 degradation at 1 to 20 uM by Western blotting analysis. The class given is cell-based. In a few lines:
as §2

The subject of experiment [8] is MDA-MB-468. The experiment is described as follows: Inhibition of HSP70 in human MDA-MB-468 cells assessed as Raf-1 degradation at 0.5 to 25 uM by Western blotting analysis. Type of experiment: cell-based. A digest of the protocol: as §2
For experiment [9], the system named is MDA-MB-468. Description: Inhibition of HSP70 in human MDA-MB-468 cells assessed as STAT-3 degradation at 0.5 to 25 uM by Western blotting analysis. Type of experiment: cell-based. A digest of the protocol: as §2
Experiment [10] addresses Heat shock protein HSP 90-beta (Homo sapiens) (UniProt P08238). Description: Displacement of GM-Cy3B from HSP90 in human SKBR3 cells after 24 hrs by fluorescence polarization assay. The note with it: SK-BR-3. A general note: In fluorescence polarisation assays a small probe gives low polarisation when free and higher when bound to something large.
A short description of experiment [11]: Cytotoxicity against human SKBR3 cells after 72 hrs by alamar blue assay. Type of experiment: functional, SK-BR-3. In a few lines: (§3)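 Alamar Blue (resazurin) viability assay: attached cells (SKBr3) plated at 8000/well, suspension cells (Kasumi-1) at 20000/well, left 24 h at 37 °C, then drug added in triplicate for 72 h. Alamar Blue 50 μM added, fluorescence read 6 h later (ex 530, em 580 nm). Growth inhibition versus control corrected for time-zero population; IC50 = concentration giving 50% growth inhibition.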
A general note: The colour change of resazurin is a common sign of viable cells or microbes.

Experiment [12] deals with SK-BR-3. Description: Induction of apoptosis in human SKBR3 cells assessed as c-PARP cleavage by Western blotting analysis. The class given is functional. In a few lines:
as §2

Experiment [13] deals with SK-BR-3. The experiment is described as follows: Inhibition of HSP70 in human SKBR3 cells assessed as Raf-1 degradation by Western blotting analysis. The class given is cell-based. In a few lines: as §2
Experiment [14] has as its system SK-BR-3. Description: Inhibition of HSP70 in human SKBR3 cells assessed as HER2 degradation by Western blotting analysis. The class given is cell-based. A digest of the protocol:
as §2

The test system of experiment [15] is MOLM-13. The experiment is described as follows: Induction of apoptosis in human MOLM13 cells assessed as caspase 3/7 activation after 16 hrs by fluorescence assay. Type of experiment: functional, cell-based. To be noted: Homo sapiens, MOLM-13, 16 h; read-out: IC50. A digest of the protocol: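 MOLM-13 cells at 30000/well in RPMI, held up to 24 h (37 °C, 5% CO2), then exposed 16 h to compound or DMSO. Buffer with 10 mM HEPES pH 7.5, 2 mM EDTA, 0.1% CHAPS and 25 μM Z-DEVD-R110 substrate added; fluorescence read once signal stabilized. Percent apoptotic increase calculated relative to control cells.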

The next experiment concerns Kasumi 1. Description: Cytotoxicity against human Kasumi-1 cells after 72 hrs by alamar blue assay. Type of experiment: functional, cell-based. The note with it: Homo sapiens, Kasumi 1, 72 h; read-out: IC50. A digest of the protocol:
as §3

The test system of experiment [16] is Heat shock 70 kDa protein (Homo sapiens). Description: Inhibition of HSP70 in human SKBR3 cells assessed as inhibition of HSP70-HOP-HSP90 complex formation after 24 hrs by Western blotting analysis. The note with it: SK-BR-3.

Receptor-type tyrosine-protein kinase FLT3 (Homo sapiens), sequence (P36888 whole entry): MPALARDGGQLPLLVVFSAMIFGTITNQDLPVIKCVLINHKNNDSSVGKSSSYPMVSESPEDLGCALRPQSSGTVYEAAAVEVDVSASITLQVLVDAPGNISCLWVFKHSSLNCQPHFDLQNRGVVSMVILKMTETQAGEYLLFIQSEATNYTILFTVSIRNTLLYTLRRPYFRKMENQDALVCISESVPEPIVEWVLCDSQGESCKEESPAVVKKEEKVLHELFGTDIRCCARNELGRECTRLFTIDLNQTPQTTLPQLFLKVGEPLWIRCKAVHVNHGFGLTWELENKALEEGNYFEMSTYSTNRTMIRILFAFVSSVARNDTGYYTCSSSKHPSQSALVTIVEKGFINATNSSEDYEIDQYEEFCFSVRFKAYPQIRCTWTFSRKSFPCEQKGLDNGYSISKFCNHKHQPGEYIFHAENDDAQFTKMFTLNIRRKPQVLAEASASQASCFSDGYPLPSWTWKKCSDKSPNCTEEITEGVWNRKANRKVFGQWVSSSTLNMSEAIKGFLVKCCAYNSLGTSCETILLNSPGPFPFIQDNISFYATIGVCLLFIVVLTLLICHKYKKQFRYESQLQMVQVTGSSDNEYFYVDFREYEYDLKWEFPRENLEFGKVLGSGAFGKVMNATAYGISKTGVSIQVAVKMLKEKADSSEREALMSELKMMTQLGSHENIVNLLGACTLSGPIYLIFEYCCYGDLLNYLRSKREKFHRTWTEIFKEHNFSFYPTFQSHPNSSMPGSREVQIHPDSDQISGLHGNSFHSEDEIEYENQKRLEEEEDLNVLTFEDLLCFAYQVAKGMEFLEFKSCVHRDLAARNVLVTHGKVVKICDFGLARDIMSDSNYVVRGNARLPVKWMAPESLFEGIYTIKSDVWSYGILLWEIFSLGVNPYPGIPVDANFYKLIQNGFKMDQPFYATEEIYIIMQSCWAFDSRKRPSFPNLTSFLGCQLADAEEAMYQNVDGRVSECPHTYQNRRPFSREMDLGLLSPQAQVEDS
Heat shock protein HSP 90-beta (Homo sapiens), sequence (P08238 whole entry): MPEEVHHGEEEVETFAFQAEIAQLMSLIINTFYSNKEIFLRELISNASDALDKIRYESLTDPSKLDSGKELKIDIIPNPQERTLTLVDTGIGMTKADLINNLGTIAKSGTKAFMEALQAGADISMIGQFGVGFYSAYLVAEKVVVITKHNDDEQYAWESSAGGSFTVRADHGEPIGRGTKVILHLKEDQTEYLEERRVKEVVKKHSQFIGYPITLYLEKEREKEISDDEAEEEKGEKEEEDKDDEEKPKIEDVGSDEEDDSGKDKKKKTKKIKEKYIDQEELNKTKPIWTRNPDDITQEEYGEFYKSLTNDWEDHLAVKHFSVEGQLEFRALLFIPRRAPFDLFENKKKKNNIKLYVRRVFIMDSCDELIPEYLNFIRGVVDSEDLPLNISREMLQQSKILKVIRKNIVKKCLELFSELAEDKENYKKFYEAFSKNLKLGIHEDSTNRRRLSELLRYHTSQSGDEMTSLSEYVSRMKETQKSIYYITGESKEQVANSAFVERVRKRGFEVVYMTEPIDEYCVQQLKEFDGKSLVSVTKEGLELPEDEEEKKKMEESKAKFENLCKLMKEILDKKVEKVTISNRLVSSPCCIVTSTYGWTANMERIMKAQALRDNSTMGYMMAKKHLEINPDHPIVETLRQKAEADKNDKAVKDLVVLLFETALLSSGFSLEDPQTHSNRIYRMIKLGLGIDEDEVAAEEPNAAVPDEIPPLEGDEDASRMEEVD

As for `CN1CCN(c2ncc(Sc3cccc(NC(=O)CN)c3)c(OCc3ccccc3)n2)CC1`, the inhibition result (in the experiment on HEK293 [1]; in the experiment on HEK293 [2]; with MOLM-13 [3]; in experiment [4]; in the experiment with MIA PaCa-2 [5]; with MIA PaCa-2 [6]) was “Active” throughout. The inhibition result with MIA PaCa-2 [7], with MDA-MB-468 [8] and in the experiment with MDA-MB-468 [9] was “Active” in each case. Moreover, the INH in [10] was over 500 µM; in the experiment with SK-BR-3 [12], 1.5 µM; with SK-BR-3 [13], 1.2 µM; with SK-BR-3 [14], 1.5 µM. The compound further displayed a GI in experiment [11] of 2.1 µM. The values for the half-maximal inhibitory concentration (IC50) with MOLM-13 [15] and in the experiment on Kasumi 1 were 1.9 µM and 2.3 µM, respectively. The inhibition entry in experiment [16] is “Dose-dependent effect”.
